Reference: ChEMBL document CHEMBL2384977, “Synthesis and biological evaluation of novel styryl benzimidazole derivatives as probes for imaging of neurofibrillary tangles in Alzheimer's disease” (Bioorg Med Chem, 2013)

Assays:
Brain [1] = assay: Ratio of drug level in ICR mouse brain at 0.68 to 1.32 MBq, iv measured at 2 mins to drug level in ICR mouse brain at 0.68 to 1.32 MBq, iv measured at 60 mins; type: ADME, organism-based; settings: in vivo
Brain [2] = assay: Ratio of drug level in ICR mouse brain at 2.6 to 3.3 MBq, iv measured at 2 mins to drug level in ICR mouse brain at 2.6 to 3.3 MBq, iv measured at 60 mins; type: ADME, organism-based; settings: in vivo
Brain [3] = assay: Drug uptake in white matter of alzheimer disease patient brain at 92.5 kBq after 1 hr by autoradiographic analysis; type: ADME, tissue-based; settings: human, in vitro
Procedure, shortened: (§1)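 Postmortem AD brain (person), 6 µm paraffin sections, deparaffinized in xylene and a graded ethanol series. Sections were incubated with the 125I tracer (92.5 kBq/100 µL) for 1 h at room temperature, then dipped in 50% EtOH for 2 h and rinsed in water. Imaging plates were exposed overnight. Adjacent sections were immunostained with AT8 (phospho-tau) and BC05 (Abeta1-42).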

Brain [4] = assay: Drug uptake in human brain at 92.5 kBq after 1 hr by autoradiographic analysis; type: ADME, tissue-based
Brain [5] = assay: Drug uptake in gray matter of alzheimer disease patient brain at 92.5 kBq after 1 hr by autoradiographic analysis; type: ADME, tissue-based; settings: human, in vitro; procedure, shortened: as §1
Intestine [6] = assay: Biodistribution in ddY mouse intestine at 13.2 to 20.6 kBq, iv measured at 60 mins by gamma counting analysis; type: ADME, organism-based; settings: in vivo, 1 h
Procedure, shortened: (§2)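 Male ddY mice, 5 weeks old, received the 125I-labelled tracer (13.2–20.6 kBq) intravenously in the tail vein, in 100 µL saline containing ethanol. Animals were sacrificed at 2, 10, 30 and 60 min. Tissue radioactivity is expressed as %ID/g, mean (SD) of 5 animals.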

Spleen [7] = assay: Biodistribution in ddY mouse spleen at 13.2 to 20.6 kBq, iv measured at 60 mins by gamma counting analysis; type: ADME, organism-based; settings: in vivo, 1 h; procedure, shortened: as §2
Pancreas [8] = assay: Biodistribution in ddY mouse pancreas at 13.2 to 20.6 kBq, iv measured at 60 mins by gamma counting analysis; type: ADME, organism-based; settings: in vivo, 1 h; procedure, shortened: as §2
Heart [9] = assay: Biodistribution in ddY mouse heart at 13.2 to 20.6 kBq, iv measured at 60 mins by gamma counting analysis; type: ADME, organism-based; settings: in vivo, 1 h; procedure, shortened: as §2
Lung [10] = assay: Biodistribution in ddY mouse lung at 13.2 to 20.6 kBq, iv measured at 60 mins by gamma counting analysis; type: ADME, organism-based; settings: in vivo, 1 h; procedure, shortened: as §2
Stomach [11] = assay: Biodistribution in ddY mouse stomach at 13.2 to 20.6 kBq, iv measured per organ at 60 mins by gamma counting analysis; type: ADME, organism-based; settings: in vivo, 1 h
Procedure, shortened: (§3)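 Male ddY mice, 5 weeks old, were injected in the tail vein with the 125I tracer (13.2–20.6 kBq) in 100 µL saline containing ethanol. Sacrifice at 2, 10, 30 and 60 min. Stomach radioactivity is expressed as %ID per whole organ, mean (SD) of 5 animals.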

Brain [12] = assay: Biodistribution in ddY mouse brain at 13.2 to 20.6 kBq, iv measured at 60 mins by gamma counting analysis; type: ADME, organism-based; settings: in vivo, 1 h; procedure, shortened: as §2
Blood [13] = assay: Biodistribution in ddY mouse blood at 13.2 to 20.6 kBq, iv measured at 60 mins by gamma counting analysis; type: ADME, organism-based; settings: in vivo, 1 h; procedure, shortened: as §2
Liver [14] = assay: Biodistribution in ddY mouse liver at 13.2 to 20.6 kBq, iv measured at 10 mins by gamma counting analysis; type: ADME, organism-based; settings: in vivo; procedure, shortened: as §2
Kidney [15] = assay: Biodistribution in ddY mouse kidney at 13.2 to 20.6 kBq, iv measured at 10 mins by gamma counting analysis; type: ADME, organism-based; settings: in vivo; procedure, shortened: as §2
Intestine [16] = assay: Biodistribution in ddY mouse intestine at 13.2 to 20.6 kBq, iv measured at 10 mins by gamma counting analysis; type: ADME, organism-based; settings: in vivo; procedure, shortened: as §2
Spleen [17] = assay: Biodistribution in ddY mouse spleen at 13.2 to 20.6 kBq, iv measured at 10 mins by gamma counting analysis; type: ADME, organism-based; settings: in vivo; procedure, shortened: as §2
Pancreas [18] = assay: Biodistribution in ddY mouse pancreas at 13.2 to 20.6 kBq, iv measured at 10 mins by gamma counting analysis; type: ADME, organism-based; settings: in vivo; procedure, shortened: as §2
Heart [19] = assay: Biodistribution in ddY mouse heart at 13.2 to 20.6 kBq, iv measured at 10 mins by gamma counting analysis; type: ADME, organism-based; settings: in vivo; procedure, shortened: as §2
Lung [20] = assay: Biodistribution in ddY mouse lung at 13.2 to 20.6 kBq, iv measured at 10 mins by gamma counting analysis; type: ADME, organism-based; settings: in vivo; procedure, shortened: as §2
Stomach [21] = assay: Biodistribution in ddY mouse stomach at 13.2 to 20.6 kBq, iv measured per organ at 10 mins by gamma counting analysis; type: ADME, organism-based; settings: in vivo; procedure, shortened: as §3
Brain [22] = assay: Biodistribution in ddY mouse brain at 13.2 to 20.6 kBq, iv measured at 10 mins by gamma counting analysis; type: ADME, organism-based; settings: in vivo; procedure, shortened: as §2
Blood [23] = assay: Biodistribution in ddY mouse blood at 13.2 to 20.6 kBq, iv measured at 10 mins by gamma counting analysis; type: ADME, organism-based; settings: in vivo; procedure, shortened: as §2
Liver [24] = assay: Biodistribution in ddY mouse liver at 13.2 to 20.6 kBq, iv measured at 30 mins by gamma counting analysis; type: ADME, organism-based; settings: in vivo, 0.5 h; procedure, shortened: as §2
Kidney [25] = assay: Biodistribution in ddY mouse kidney at 13.2 to 20.6 kBq, iv measured at 30 mins by gamma counting analysis; type: ADME, organism-based; settings: in vivo, 0.5 h; procedure, shortened: as §2
Intestine [26] = assay: Biodistribution in ddY mouse intestine at 13.2 to 20.6 kBq, iv measured at 30 mins by gamma counting analysis; type: ADME, organism-based; settings: in vivo, 0.5 h; procedure, shortened: as §2
Spleen [27] = assay: Biodistribution in ddY mouse spleen at 13.2 to 20.6 kBq, iv measured at 30 mins by gamma counting analysis; type: ADME, organism-based; settings: in vivo, 0.5 h; procedure, shortened: as §2
Pancreas [28] = assay: Biodistribution in ddY mouse pancreas at 13.2 to 20.6 kBq, iv measured at 30 mins by gamma counting analysis; type: ADME, organism-based; settings: in vivo, 0.5 h; procedure, shortened: as §2
Heart [29] = assay: Biodistribution in ddY mouse heart at 13.2 to 20.6 kBq, iv measured at 30 mins by gamma counting analysis; type: ADME, organism-based; settings: in vivo, 0.5 h; procedure, shortened: as §2
Lung [30] = assay: Biodistribution in ddY mouse lung at 13.2 to 20.6 kBq, iv measured at 30 mins by gamma counting analysis; type: ADME, organism-based; settings: in vivo, 0.5 h; procedure, shortened: as §2
Stomach [31] = assay: Biodistribution in ddY mouse stomach at 13.2 to 20.6 kBq, iv measured per organ at 30 mins by gamma counting analysis; type: ADME, organism-based; settings: in vivo, 0.5 h; procedure, shortened: as §3
Brain [32] = assay: Biodistribution in ddY mouse brain at 13.2 to 20.6 kBq, iv measured at 30 mins by gamma counting analysis; type: ADME, organism-based; settings: in vivo, 0.5 h; procedure, shortened: as §2
Blood [33] = assay: Biodistribution in ddY mouse blood at 13.2 to 20.6 kBq, iv measured at 30 mins by gamma counting analysis; type: ADME, organism-based; settings: in vivo, 0.5 h; procedure, shortened: as §2
Liver [34] = assay: Biodistribution in ddY mouse liver at 13.2 to 20.6 kBq, iv measured at 60 mins by gamma counting analysis; type: ADME, organism-based; settings: in vivo, 1 h; procedure, shortened: as §2
Kidney [35] = assay: Biodistribution in ddY mouse kidney at 13.2 to 20.6 kBq, iv measured at 60 mins by gamma counting analysis; type: ADME, organism-based; settings: in vivo, 1 h; procedure, shortened: as §2
[36] = 1-Octanol-PBS buffer partition coefficient, log P of the compound at 0.37 MBq after 2 mins by gamma counting analysis; type: physicochemical
Brain [37] = assay: Ratio of drug level in ddY mouse brain at 13.2 to 20.6 kBq, iv measured at 2 mins to drug level in ddY mouse brain at 13.2 to 20.6 kBq, iv measured at 60 mins; type: ADME, organism-based; settings: in vivo
Procedure, shortened: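 Tail-vein injection of the 125I tracer (13.2–20.6 kBq, saline with ethanol) into male 5-week-old ddY mice. The ratio is brain uptake (%ID/g) at 2 min divided by brain uptake at 60 min, from groups of 5 animals.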

Brain [38] = assay: Biodistribution in ddY mouse brain at 13.2 to 20.6 kBq, iv measured at 2 mins by gamma counting analysis; type: ADME, organism-based; settings: in vivo; procedure, shortened: as §2
Stomach [39] = assay: Biodistribution in ddY mouse stomach at 13.2 to 20.6 kBq, iv measured per organ at 2 mins by gamma counting analysis; type: ADME, organism-based; settings: in vivo; procedure, shortened: as §3
Heart [40] = assay: Biodistribution in ddY mouse heart at 13.2 to 20.6 kBq, iv measured at 2 mins by gamma counting analysis; type: ADME, organism-based; settings: in vivo; procedure, shortened: as §2
Lung [41] = assay: Biodistribution in ddY mouse lung at 13.2 to 20.6 kBq, iv measured at 2 mins by gamma counting analysis; type: ADME, organism-based; settings: in vivo; procedure, shortened: as §2
Pancreas [42] = assay: Biodistribution in ddY mouse pancreas at 13.2 to 20.6 kBq, iv measured at 2 mins by gamma counting analysis; type: ADME, organism-based; settings: in vivo; procedure, shortened: as §2
Spleen [43] = assay: Biodistribution in ddY mouse spleen at 13.2 to 20.6 kBq, iv measured at 2 mins by gamma counting analysis; type: ADME, organism-based; settings: in vivo; procedure, shortened: as §2
Intestine [44] = assay: Biodistribution in ddY mouse intestine at 13.2 to 20.6 kBq, iv measured at 2 mins by gamma counting analysis; type: ADME, organism-based; settings: in vivo; procedure, shortened: as §2
Kidney [45] = assay: Biodistribution in ddY mouse kidney at 13.2 to 20.6 kBq, iv measured at 2 mins by gamma counting analysis; type: ADME, organism-based; settings: in vivo; procedure, shortened: as §2
Blood [46] = assay: Biodistribution in ddY mouse blood at 13.2 to 20.6 kBq, iv measured at 2 mins by gamma counting analysis; type: ADME, organism-based; settings: in vivo; procedure, shortened: as §2
Liver [47] = assay: Biodistribution in ddY mouse liver at 13.2 to 20.6 kBq, iv measured at 2 mins by gamma counting analysis; type: ADME, organism-based; settings: in vivo; procedure, shortened: as §2

For `Nc1ccc(-c2ccc3cc(OCC[18F])ccc3n2)cc1`, which Ratio (Brain [1]) is on record?
The Ratio was 1.83.

Which Ratio (Brain [2]) does the source give for `[11CH3]Nc1ccc(-c2ccc3ccccc3n2)cc1` here?
The Ratio was 5.38.

Which results are given for `CN(C)c1ccc(/C=C/c2nc3ccc([125I])cc3[nH]2)cc1`?
Drug uptake (Brain [3]): Not Active; Drug uptake (Brain [4]): Not Active; Drug uptake (Brain [5]): Active; Drug uptake (Intestine [6]): 26.5 % ID/g; Drug uptake (Spleen [7]): 1.42 % ID/g; Drug uptake (Pancreas [8]): 0.89 % ID/g; Drug uptake (Heart [9]): 1.12 % ID/g; Drug uptake (Lung [10]): 1.39 % ID/g; Drug uptake (Stomach [11]): 3.56 %ID; Drug uptake (Brain [12]): 0.33 % ID/g; Drug uptake (Blood [13]): 1.28 % ID/g; Drug uptake (Liver [14]): 19.2 % ID/g; Drug uptake (Kidney [15]): 7.28 % ID/g; Drug uptake (Intestine [16]): 9.22 % ID/g; Drug uptake (Spleen [17]): 3.69 % ID/g; Drug uptake (Pancreas [18]): 3.31 % ID/g; Drug uptake (Heart [19]): 3.46 % ID/g; Drug uptake (Lung [20]): 3.98 % ID/g; Drug uptake (Stomach [21]): 2.82 %ID; Drug uptake (Brain [22]): 1.61 % ID/g; Drug uptake (Blood [23]): 3.24 % ID/g; Drug uptake (Liver [24]): 14.9 % ID/g; Drug uptake (Kidney [25]): 4.32 % ID/g; Drug uptake (Intestine [26]): 18.2 % ID/g; Drug uptake (Spleen [27]): 2.66 % ID/g; Drug uptake (Pancreas [28]): 1.67 % ID/g; Drug uptake (Heart [29]): 2 % ID/g; Drug uptake (Lung [30]): 2.2 % ID/g; Drug uptake (Stomach [31]): 3.83 %ID; Drug uptake (Brain [32]): 0.68 % ID/g; Drug uptake (Blood [33]): 1.88 % ID/g; Drug uptake (Liver [34]): 10.1 % ID/g; Drug uptake (Kidney [35]): 2.26 % ID/g; logP at 2 min [36]: 2.23; Ratio (Brain [37]): 9.94; Drug uptake (Brain [38]): 3.28 % ID/g; Drug uptake (Stomach [39]): 1.67 %ID; Drug uptake (Heart [40]): 8.56 % ID/g; Drug uptake (Lung [41]): 7.39 % ID/g; Drug uptake (Pancreas [42]): 5.4 % ID/g; Drug uptake (Spleen [43]): 3.48 % ID/g; Drug uptake (Intestine [44]): 3.11 % ID/g; Drug uptake (Kidney [45]): 11.7 % ID/g; Drug uptake (Blood [46]): 3.83 % ID/g; Drug uptake (Liver [47]): 17.4 % ID/g
